# Screening data from PubChem.
# In the library only some 2.6% were active in any assay of this set; here they are far more common.
# TAAR1 ag: human TAAR1 agonism; CHO RD-HGA16 TAAR1, Fluo-8 calcium fluorescence; vehicle wells 0%, saturating PEA agonist 100%; activation, % at 3 µM; hit rate 0.99% among 360,000; Q96RJ0;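 active means activation above the mean activation of all test compounds in the run plus 3 SD, cut at about 38% in these data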
# Target sequence (Q96RJ0 whole entry, looked up): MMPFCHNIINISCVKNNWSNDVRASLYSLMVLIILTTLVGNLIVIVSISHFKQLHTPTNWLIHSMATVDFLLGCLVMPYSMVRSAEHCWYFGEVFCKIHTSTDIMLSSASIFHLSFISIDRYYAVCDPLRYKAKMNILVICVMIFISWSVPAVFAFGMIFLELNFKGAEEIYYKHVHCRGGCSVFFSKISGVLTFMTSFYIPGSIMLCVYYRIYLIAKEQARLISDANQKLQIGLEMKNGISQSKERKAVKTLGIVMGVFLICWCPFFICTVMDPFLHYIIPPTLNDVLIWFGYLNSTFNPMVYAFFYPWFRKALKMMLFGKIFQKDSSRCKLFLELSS
#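 Repeats: no replicates (n 1) | Material: CHO-derived RD-HGA16 cells with stable Gα16 and human TAAR1 | Technique: Kinetic Fluo-8 calcium fluorescence | Schedule: 17-24 h seeding, 75 min 37 °C dye, 30 min RT | Evaluation: % activation from peak over basal fluorescence ratio, DMSO-to-PEA scaled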
# Platelet DG rel: platelet dense granule release activity; human platelet-rich plasma, SFLLRN dense granule ATP release, luminescence; inhibition, %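 (compounds screened at 7.5 µM in platelet-rich plasma)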; hit rate 0.22% among 300,000;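 active means mean replicate score, as percent of positive control, at or above 50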
# TAAR1 antagonist: antagonists of human TAAR1. AID 624466. inhibition, % at 3 µM. hit rate 1.5% among 360,000. CHO RD-HGA16 TAAR1, Fluo-8 calcium fluorescence, antagonist. Q96RJ0;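 active means inhibition above a per-plate cutoff, the mean inhibition of test compounds on that plate plus 3 SD, cut at about 49% in these data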
#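 Test system – hTAAR1-expressing CHO RD-HGA16 cells, Gα16-coupled · Also added – β-PEA at EC80 concentration, post-compound challenge · Compound – 3 µM, single point · Incubation – dye loading 75 min at 37 °C, then 30 min room temperature · Measured by – Fluo-8 intracellular calcium dye fluorescence, real-time kinetic reads · Benchmarks – vehicle and agonist controls · Replicates – singlicate, one well per test compound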
# Rce1 inh: blocks yeast Ras-converting enzyme; hit rate 0.27% among 290,000; calls only; Q03530; yeast membranes, quenched prenylated peptide cleavage fluorescence; AID 2563;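 active means fall in fluorescence gain of 50% or more versus controls, with final raw signal at or below 3038400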
# Target sequence (Q03530 whole entry, looked up): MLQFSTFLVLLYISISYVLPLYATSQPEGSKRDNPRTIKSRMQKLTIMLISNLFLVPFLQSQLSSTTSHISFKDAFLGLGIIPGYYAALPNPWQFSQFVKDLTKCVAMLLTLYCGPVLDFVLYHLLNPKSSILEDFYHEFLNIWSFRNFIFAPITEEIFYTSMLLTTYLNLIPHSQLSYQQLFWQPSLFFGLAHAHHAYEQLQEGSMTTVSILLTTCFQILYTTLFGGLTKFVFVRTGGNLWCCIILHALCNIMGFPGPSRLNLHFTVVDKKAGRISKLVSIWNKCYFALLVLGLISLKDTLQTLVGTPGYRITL
# VLA-4 inh: inhibition in a human VLA-4 binding assay | P13612 | VLA-4 expressing cells, ligand binding flow cytometry | inhibition, % (about 7 µM as worked out from the volumes in the protocol) | hit rate 0.2% among 330,000 | AID 2557; in the data active means inhibition above about 50%
# A number is an active result; – = inactive; · = no result given; + = active, no number; ! = not active in a repeat.
SMILES,TAAR1 ag,Platelet DG rel,TAAR1 antagonist,Rce1 inh,VLA-4 inh
O=C(Nc1cccc(Cl)c1)Nc1ccnc(-c2cccnc2)n1,–,–,55,–,–
COCCN(C(=O)Cc1cccs1)C(C(=O)NCc1ccc(OC)cc1)c1ccc(C)cc1 (centres undefined),–,–,–,–,–
COc1ccc(Nc2c(-c3ccco3)nc3cccc(C)n23)cc1,39,–,–,–,–
CCCCNc1c(-c2ccc(OC)c(SC(C)CC)c2)nc2cc(C)ccn12 (centres undefined),–,·,71.9!,·,–
C/C(=N\NC(=O)Cn1nc(C)cc1C)c1ccc([N+](=O)[O-])cc1,–,–,–,–,–
COc1ccc(-n2ncc3c2CC(C)(C)CC3NC(=O)c2ocnc2C)cc1 (centres undefined),–,–,–,–,–
CC1(C(=O)Nc2ccc3c(c2)OCO3)CCN1C(=O)Cc1ccc(-c2ccccc2)cc1 (centres undefined),–,·,–,·,·
O=c1oc2ccccc2c(N2CCC(c3ccccc3)CC2)c1[N+](=O)[O-],–,–,–,–,–
COc1ccc(NS(=O)(=O)c2cc(NC(=O)c3cnccn3)ccc2OC)cc1Br,–,–,–,–,–
Cc1cc(NC(=O)c2cccnc2Cl)ccc1NC(=O)c1cc2ccccc2o1,40.5,–,–,–,–
CCN(Cc1ccccc1)S(=O)(=O)c1ccc(C(=O)N(CCCN(C)C)c2nc3c(C)c(C)ccc3s2)cc1,–,–,–,+,–
Cc1nn(-c2ccccc2)c(Cl)c1C(=O)NCC(=O)O,–,–,–,–,–
CCOc1ccc(NC(=O)CN(C)C(=O)CSC(C)C(=O)Nc2cc(C)on2)cc1OCC (centres undefined),–,–,–,–,–
CCOc1ccccc1N(CC(=O)NCCSCc1ccco1)S(=O)(=O)c1ccccc1,–,–,50.1,–,–
CCNC(=S)NNC(=O)c1cc(-c2ccc(OCC)cc2)nc2ccccc12,–,103.4,–,–,–
O=C(OCC(=O)c1c[nH]c2ccccc12)c1ccco1,–,–,–,–,–
Cc1ccc(-n2nc3c(=O)n(C(C)C(=O)NCCC4=CCCCC4)nc(C)c3c2C)cc1 (centres undefined),38,–,–,–,–
COc1ccc2cc(C(=O)C3CCCN(C(=O)c4cc(=O)n(C)c(=O)n4C)C3)ccc2c1 (centres undefined),–,–,–,+,–
Cc1csc(NC(=O)c2cn3ccccc3n2)n1,–,57.1,–,–,–
CC(=O)Nc1ccc(NC(=O)CSc2nc3nc(C)cc(C)c3c(=O)[nH]2)cc1,–,–,–,–,–
CCN(c1ccccc1)S(=O)(=O)c1cc(C(=O)Nc2ccc(F)c(F)c2)ccc1F,–,–,56.5,–,–
CS(=O)(=O)Nc1ccccc1C(=O)NC1CC2CCC1C2 (centres undefined),–,–,–,+,–
Cc1ccc(C)c(-c2cc(C(=O)NNC(=S)NCC(C)C)c3ccccc3n2)c1,–,–,50.4,–,–
CNC(=O)c1ccc(N(Cc2ccccc2C)S(C)(=O)=O)cc1,–,–,–,–,–
Cc1ccc(C)c(N2CCN(S(=O)(=O)c3ccc4c(c3)OCCO4)CC2)c1,–,57,–,–,–
SMILES,TAAR1 ag,Platelet DG rel,TAAR1 antagonist,Rce1 inh,VLA-4 inh
N#Cc1ccccc1OCCCN1CCC(C(O)(c2ccccc2)c2ccccc2)CC1,–,·,–,·,·
COc1cccc(NC(=O)CN(C)C(=O)c2oc3c(ccc4ccccc43)c2C)c1,–,–,–,–,–
CCC(C)n1c(SCC(=O)NC2CC2)nc2ccccc2c1=O (centres undefined),–,·,–,·,·
CCOc1ccc(-n2c(SCc3ccc(C#N)cc3)nnc2-c2cccnc2)cc1,–,–,–,–,–
Cc1cccc(NC(=O)C2CCN(C(=O)N3CCOc4ccccc43)CC2)c1C,–,–,–,–,–
N#C/C(=C/c1ccc(O)c(O)c1)C(=O)NCc1ccc(Cl)cc1,47.9,–,–,–,–
C=CCN=C1NC(c2ccc(C(F)(F)F)cc2)C(C(=O)OC)=C(C)N1C (centres undefined),–,·,–,·,·
COc1ccc(-c2ocnc2C(=O)N2CCN(C(=O)C(c3ccccc3)c3ccccc3)CC2)cc1,–,–,–,–,–
Cc1ccc(O)c(C(=O)c2cc(C#N)c(=O)n(-c3nccs3)c2)c1,51,–,–,–,–
Cc1ccc(C2c3c(n[nH]c3C)C(=O)N2Cc2ccccc2)cc1 (centres undefined),–,·,–,·,·
COc1ccc(-c2ccc(C(=O)Nc3cccc(NS(C)(=O)=O)c3)c3occc23)c(C)c1,–,·,70.7,·,·
CC(C)(C)c1ccccc1NC(=O)Nc1nc(C(N)c2ccccc2Cl)cs1 (centres undefined),44,·,–,·,·
O=[N+]([O-])c1cccc(-c2nc(-c3ccccc3)c(-c3cccs3)[nH]2)c1,–,–,57.9,–,–
COc1ccc(CN2C(=O)CCCC2(C)c2nc3ccccc3[nH]2)cc1 (centres undefined),–,·,–,·,·
O=C1C=C(OCCF)CC(c2ccc(Br)cc2)O1 (centres undefined),–,·,–,·,·
Cc1c(Cc2ccccc2)c(=O)oc2c(C)c(OCC(=O)N3CCC(C(=O)O)CC3)ccc12,–,–,–,+,–
Cc1ccc(-c2cc(C(=O)NCc3ccco3)c3ccccc3n2)o1,–,56,–,–,–
COC(=O)c1c(C)[nH]c(C(=O)CN2C(=O)NC3(CCOc4ccccc43)C2=O)c1C (centres undefined),–,·,–,·,–
NS(=O)(=O)c1cccc(NC(=O)COC(=O)C2(c3cccc(F)c3)CCCC2)c1,–,–,52,–,–
CCOc1ccc(-n2c(SCc3ccc([N+](=O)[O-])cc3)nnc2-c2ccc(OC)cc2)cc1,–,–,–,+,–
CC(C)C(N)c1csc(NC(=O)Nc2ccccc2C(C)(C)C)n1 (centres undefined),–,·,–,·,·
Cc1nc2ccc(NC(=O)c3ccc(Cl)c(S(=O)(=O)N(C)c4ccccc4)c3)cc2s1,–,–,51,–,–
CCOc1cccc(CNCCO)c1OCc1ccc(Cl)cc1,–,–,–,–,·
COc1cc(OC)c(C#N)c(S(=O)(=O)Cc2ccccc2)c1,–,–,–,–,–
CCc1nc2ccc(C(=O)N3CCN(C(=O)c4ccco4)CC3)cn2c1N(C)Cc1nccn1C,–,·,–,·,·
SMILES,TAAR1 ag,Platelet DG rel,TAAR1 antagonist,Rce1 inh,VLA-4 inh
Cc1cccc(CCNS(=O)(=O)c2ccc3c(c2)n(C)c(=O)c(=O)n3C)c1,39,–,–,–,–
Cc1ccc(S(=O)(=O)N(CC(=O)N2CCc3ccccc3C2)c2ccc(Cl)c(Cl)c2)cc1,–,–,–,–,–
CCOc1cc(N2CCOCC2)c(OCC)cc1NC(=O)COC(=O)/C=C/c1ccc(OC(F)F)cc1,–,–,–,–,–
COc1ccc(C2NCCc3c2[nH]c2ccccc32)cc1COc1ccc(F)cc1 (centres undefined),49,–,–,–,–
CN(Cc1ccccc1)C(=O)c1cccc(NC(=O)Cc2ccc(NC(=O)C3CCCN(C(=O)C4CCCCC4)C3)cc2)c1 (centres undefined),–,·,–,·,·
COc1ccc(Cn2c(N)c(S(=O)(=O)c3cccs3)c3nc4ccccc4nc32)cc1,–,–,–,+,–
CSCCC(NC(=O)c1ccco1)C(=O)NC1CCCCCC1 (centres undefined),–,–,–,–,–
Cc1cc(C)n(-c2ccc(C(=O)Nc3ccc(S(=O)(=O)NCc4ccco4)cc3)cc2)n1,–,–,62,–,–
COc1cc(NC(=O)c2ccc(S(=O)(=O)N(C)c3ccccc3)cc2)cc(OC)c1,–,·,51,·,–
CCOC(=O)c1nn(-c2cccc(OC)c2)c(-c2ccccc2)c1C(=O)c1ccccc1,–,–,56,–,–
